# Experimental data as given in ChEMBL document CHEMBL3351523 (Bioorg Med Chem, 2014).
# System: not listed separately
# Assay: Cytotoxicity against mock-infected MDBK cells after 48 to 96 hrs by MTT assay
# Format: cell-based, Bos taurus
# Conditions: cattle
# How it was run: (§1)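 Mock-infected MDBK (6 × 10^5 cells/mL; MEM-E, 10% horse serum, 1 mM pyruvate) or BHK (1 × 10^6 cells/mL; MEM-E, 10% FBS) cells were incubated at 37 °C, 5% CO2 with serial dilutions from 100 µM, 1:5. Viability by MTT after 48–96 h. CC50 from linear regression against untreated controls.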
row,Compound,CC50 [µM]
1,FC(F)(F)c1ccc2[nH]c(C3CCCCO3)nc2c1 (configuration not stated),> 100
2,Clc1ccc2[nH]c(C3CCCCO3)nc2c1 (configuration not stated),> 100
3,COc1ccc(-c2nc3cc(C(F)(F)F)ccc3n2CCN(C)C)cc1,> 100
4,Nc1nc2c(ncn2COCCO)c(=O)[nH]1 [ACYCLOVIR],> 100

# System: Human alphaherpesvirus 1
# Assay: Antiviral activity against HSV1 infected in african green monkey Vero 76 cells assessed as reduction in plaque number after 3 days by plaque reduction assay
# Format: functional, organism-based
# Conditions: Human alphaherpesvirus 1, Vero, 72 h
row,Compound,EC50 [µM]
1,FC(F)(F)c1ccc2[nH]c(C3CCCCO3)nc2c1 (configuration not stated),> 100
2,Clc1ccc2[nH]c(C3CCCCO3)nc2c1 (configuration not stated),> 100
3,COc1ccc(-c2nc3cc(C(F)(F)F)ccc3n2CCN(C)C)cc1,> 100
4,Nc1nc2c(ncn2COCCO)c(=O)[nH]1 [ACYCLOVIR],1.2

# System: not listed separately
# Assay: Cytotoxicity against mock-infected BHK21 cells after 48 to 96 hrs by MTT assay
# Format: functional
# Conditions: Mesocricetus auratus, BHK-21
# How it was run: as §1
row,Compound,CC50 [µM]
1,FC(F)(F)c1ccc2[nH]c(C3CCCCO3)nc2c1 (configuration not stated),> 100
2,Clc1ccc2[nH]c(C3CCCCO3)nc2c1 (configuration not stated),> 100
3,COc1ccc(-c2nc3cc(C(F)(F)F)ccc3n2CCN(C)C)cc1,> 100
4,Nc1nc2c(ncn2COCCO)c(=O)[nH]1 [ACYCLOVIR],> 100

# System: Reovirus sp.
# Assay: Antiviral activity against Reovirus type-1 infected in BHK21 cells assessed as inhibition of virus-induced cytopathogenicity after 3 to 4 days by MTT assay
# Format: functional, organism-based
# Conditions: BHK-21
row,Compound,EC50 [µM]
1,FC(F)(F)c1ccc2[nH]c(C3CCCCO3)nc2c1 (configuration not stated),> 100
2,Clc1ccc2[nH]c(C3CCCCO3)nc2c1 (configuration not stated),> 100
3,COc1ccc(-c2nc3cc(C(F)(F)F)ccc3n2CCN(C)C)cc1,> 100
4,Nc1nc2c(ncn2COCCO)c(=O)[nH]1 [ACYCLOVIR],> 100

# System: Coxsackievirus B5
# Assay: Antiviral activity against Coxsackievirus B5 infected in african green monkey Vero 76 cells assessed as reduction in plaque number after 3 days by plaque reduction assay
# Format: functional, organism-based
# Conditions: Enterovirus B, 72 h
row,Compound,EC50 [µM]
1,COc1ccc(-c2nc3cc(C(F)(F)F)ccc3n2CCN(C)C)cc1,> 100
2,Nc1nc2c(ncn2COCCO)c(=O)[nH]1 [ACYCLOVIR],> 100

# System: Vaccinia virus
# Assay: Antiviral activity against Vaccinia Virus infected in african green monkey Vero 76 cells assessed as reduction in plaque number after 3 days by plaque reduction assay
# Format: functional, organism-based
# Conditions: Orthopoxvirus vaccinia, 72 h
row,Compound,EC50 [µM]
1,COc1ccc(-c2nc3cc(C(F)(F)F)ccc3n2CCN(C)C)cc1,> 100
2,Nc1nc2c(ncn2COCCO)c(=O)[nH]1 [ACYCLOVIR],> 100

# System: Respiratory syncytial virus
# Assay: Antiviral activity against Respiratory syncytial virus infected in african green monkey Vero 76 cells assessed as reduction in plaque number after 5 days by plaque reduction assay
# Format: functional, organism-based
# Conditions: human respiratory syncytial virus, 120 h
row,Compound,EC50 [µM]
1,COc1ccc(-c2nc3cc(C(F)(F)F)ccc3n2CCN(C)C)cc1,> 100
2,Nc1nc2c(ncn2COCCO)c(=O)[nH]1 [ACYCLOVIR],> 100

# System: Yellow fever virus
# Assay: Antiviral activity against Yellow fever virus infected in BHK21 cells assessed as inhibition of virus-induced cytopathogenicity after 3 to 4 days by MTT assay
# Format: functional, organism-based
# Conditions: BHK-21
row,Compound,EC50 [µM]
1,FC(F)(F)c1ccc2[nH]c(C3CCCCO3)nc2c1 (configuration not stated),> 100
2,Clc1ccc2[nH]c(C3CCCCO3)nc2c1 (configuration not stated),> 100
3,COc1ccc(-c2nc3cc(C(F)(F)F)ccc3n2CCN(C)C)cc1,> 100
4,Nc1nc2c(ncn2COCCO)c(=O)[nH]1 [ACYCLOVIR],> 100

# System: Poliovirus 1
# Assay: Antiviral activity against Poliovirus type 1 Sabin strain infected in african green monkey Vero 76 cells assessed as reduction in plaque number after 2 days by plaque reduction assay
# Format: functional, organism-based
# Conditions: Enterovirus C, 48 h
row,Compound,EC50 [µM]
1,FC(F)(F)c1ccc2[nH]c(C3CCCCO3)nc2c1 (configuration not stated),> 100
2,Clc1ccc2[nH]c(C3CCCCO3)nc2c1 (configuration not stated),20
3,COc1ccc(-c2nc3cc(C(F)(F)F)ccc3n2CCN(C)C)cc1,> 100
4,Nc1nc2c(ncn2COCCO)c(=O)[nH]1 [ACYCLOVIR],> 100

# System: Vesicular stomatitis virus
# Assay: Antiviral activity against Vesicular stomatitis virus infected in african green monkey Vero 76 cells assessed as reduction in plaque number after 2 days by plaque reduction assay
# Format: functional, organism-based
# Conditions: 48 h
row,Compound,EC50 [µM]
1,FC(F)(F)c1ccc2[nH]c(C3CCCCO3)nc2c1 (configuration not stated),> 100
2,Clc1ccc2[nH]c(C3CCCCO3)nc2c1 (configuration not stated),> 100
3,COc1ccc(-c2nc3cc(C(F)(F)F)ccc3n2CCN(C)C)cc1,> 100
4,Nc1nc2c(ncn2COCCO)c(=O)[nH]1 [ACYCLOVIR],> 100

# System: not listed separately
# Assay: Cytotoxicity against mock-infected human MT4 cells after 96 hrs by MTT assay
# Format: cell-based
# Conditions: not given
# How it was run: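 Exponentially growing MT-4 cells were seeded at 1 × 10^5 cells/mL in RPMI-1640 with 10% FBS and held at 37 °C, 5% CO2 with serial compound dilutions. Viability was read by MTT after 96 h. CC50 from linear regression against untreated controls.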
row,Compound,CC50 at 96 h [µM]
1,ClC1(Cl)C2CCOC21n1cnc2ccccc21 (configuration not stated),33
2,FC(F)(F)c1ccc2[nH]c(C3CCCCO3)nc2c1 (configuration not stated),97
3,Clc1ccc2[nH]c(C3CCCCO3)nc2c1 (configuration not stated),> 100
4,COc1ccc(-c2nc3cc(C(F)(F)F)ccc3n2CCN(C)C)cc1,> 100
5,Nc1nc2c(ncn2COCCO)c(=O)[nH]1 [ACYCLOVIR],> 100
6,O=C1Nc2ccc(Cl)cc2[C@@](C#CC2CC2)(C(F)(F)F)O1 [EFAVIRENZ],38

# System: Bovine viral diarrhea virus 1
# Assay: Antiviral activity against Bovine viral diarrhea virus infected in MDBK cells assessed as inhibition of virus-induced cytopathogenicity after 3 to 4 days by MTT assay
# Format: functional, organism-based
# Conditions: Bovine viral diarrhea virus isolates and strains
row,Compound,EC50 [µM]
1,FC(F)(F)c1ccc2[nH]c(C3CCCCO3)nc2c1 (configuration not stated),> 100
2,Clc1ccc2[nH]c(C3CCCCO3)nc2c1 (configuration not stated),> 100
3,COc1ccc(-c2nc3cc(C(F)(F)F)ccc3n2CCN(C)C)cc1,> 100
4,Nc1nc2c(ncn2COCCO)c(=O)[nH]1 [ACYCLOVIR],> 100

# System: Human immunodeficiency virus 1
# Assay: Antiviral activity against HIV1 infected in human MT4 cells assessed as inhibition of virus-induced cytopathogenicity after 4 days by MTT assay
# Format: functional, organism-based
# Conditions: Human immunodeficiency virus 1, MT4, 96 h
# How it was run: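 MT-4 cells (1 × 10^4/well in RPMI) were infected acutely with HIV-1 IIIB, 100 CCID50 (m.o.i. 0.01), with serial dilutions from 100 µM, 1:5. After 4 days at 37 °C, protection from virus-induced cytopathogenicity was read by MTT. EC50 came from linear regression against untreated controls.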
row,Compound,EC50 [µM]
1,ClC1(Cl)C2CCOC21n1cnc2ccccc21 (configuration not stated),> 100
2,FC(F)(F)c1ccc2[nH]c(C3CCCCO3)nc2c1 (configuration not stated),> 100
3,Clc1ccc2[nH]c(C3CCCCO3)nc2c1 (configuration not stated),> 100
4,COc1ccc(-c2nc3cc(C(F)(F)F)ccc3n2CCN(C)C)cc1,> 100

# System: not listed separately
# Assay: Cytotoxicity against mock-infected african green monkey Vero 76 cells after 48 to 96 hrs by MTT assay
# Format: cell-based
# Conditions: chlorocebus sabaeus, mock-infected Vero 76 cells
row,Compound,CC50 [µM]
1,FC(F)(F)c1ccc2[nH]c(C3CCCCO3)nc2c1 (configuration not stated),> 100
2,Clc1ccc2[nH]c(C3CCCCO3)nc2c1 (configuration not stated),> 100
3,COc1ccc(-c2nc3cc(C(F)(F)F)ccc3n2CCN(C)C)cc1,> 100
4,Nc1nc2c(ncn2COCCO)c(=O)[nH]1 [ACYCLOVIR],> 100
